Paper PMC7201918 (The Journal of Experimental Medicine, 2020)

Columns and labels:
[1] = tested on: GM-CSF (Csf2fl/fl:R26CreERT2 mice); assay: EAE with tamoxifen-induced GM-CSF deletion; assay type: in vivo, mouse; details: tamoxifen by oral gavage after EAE onset in Csf2fl/fl:R26CreERT2 mice; n = 12 mice
[2] = tested on: BM neutrophils from WT and CIS−/− mice; assay: CXCL2 and CCL3 secretion by BM neutrophils; assay type: cell-based, mouse; details: CIS−/− vs WT neutrophils, GM-CSF for 24 h; n = 3 mice
[3] = tested on: WT and CIS−/− BM neutrophils; assay: RNASeq of BM neutrophils after GM-CSF stimulation; assay type: cell-based, mouse; details: GM-CSF 100 ng/ml
Method in brief: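 Neutrophils were FACS-sorted from WT and CIS−/− bone marrow (PI– CD3– CD19– CD115– CD11b+ Ly6G+; 99–100% purity). They were left unstimulated or stimulated with recombinant GM-CSF at 100 ng/ml for 4 h and 24 h. RNA libraries underwent single-end 75 bp sequencing on a NextSeq 500 (~20 million reads per sample), and reads were quality-checked with fastqc.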

[4] = tested on: WT mouse BM neutrophils; assay: SOCS mRNA expression by real-time PCR in BM neutrophils; assay type: cell-based; details: purified mouse BM neutrophils, 100 ng/ml GM-CSF, later time points
[5] = tested on: CIS−/− BM neutrophils; assay: Immunoblot of JAK-STAT/MAPK/Akt phosphorylation in WT or CIS−/− BM neutrophils; assay type: cell-based, mouse
Method in brief: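 Ly6G-selected bone marrow neutrophils (≥95% pure) were primed with GM-CSF (100 ng/ml) for 3 h, washed, and held in cytokine-free medium for various times. Cells were lysed in RIPA buffer containing protease and phosphatase inhibitors, and loading was normalized by BCA assay. Lysates were separated on 4–12% Bis-Tris gels, transferred to PVDF, and detected by chemiluminescence. One of three independent experiments.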

[6] = tested on: human blood neutrophils and monocytes; assay: Immunoblotting of pSTAT5 and CIS in human blood neutrophils and monocytes; assay type: cell-based; details: GM-CSF stimulation
Method in brief: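 Blood neutrophils and monocytes from healthy human donors were treated with GM-CSF. pSTAT5, CIS and β-actin were immunoblotted from RIPA lysates (protease and phosphatase inhibitors, BCA-normalized) run on 4–12% Bis-Tris gels and detected by chemiluminescence. One experiment representative of three.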

[7] = tested on: BM monocytes from WT and CIS−/− mice; assay: Differentiation of BM monocytes into CD11c+ GM-Macs; assay type: cell-based, mouse; details: CIS-deficient relative to WT monocytes; n = 4 mice
Method in brief: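 Monocytes were purified from bone marrow by anti-CD115 magnetic positive selection (>95% purity). They were cultured with recombinant GM-CSF at 100 ng/ml in RPMI 1640 with antibiotics and 10% heat-inactivated FCS for the indicated times. The frequency of CD11c+ GM-Macs was determined by flow cytometry. n = 4 mice pooled from two independent experiments.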

[8] = tested on: CD131 (GM-CSFRβ) on BM neutrophils; assay: Flow-cytometric analysis of CD131; assay type: cell-based, mouse; details: CIS−/− compared with WT neutrophils from 50:50 chimeric mice; n = 4 mice
Method in brief: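 Surface CD131 was measured by flow cytometry on bone marrow neutrophils from WT:CIS−/− (50:50) chimeric mice. Cells were analysed naive (t0) and after stimulation with recombinant G-CSF or GM-CSF (100 ng/ml). n = 4 mice pooled from two independent experiments.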

[9] = tested on: WT or CIS−/− BM neutrophils; assay type: cell-based, mouse; details: for cleaved caspase-3 induction upon cytokine withdrawal: G-CSF: WT and CIS−/− neutrophils, GM-CSF: CIS−/− relative to WT; for Mcl-1 expression: WT and CIS−/− neutrophils, G-CSF or GM-CSF preconditioning
Method in brief: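 Purified bone marrow neutrophils were exposed to recombinant G-CSF or GM-CSF (100 ng/ml) for 3 h, then replenished with cytokine-free medium for the indicated times. RIPA lysates with protease and phosphatase inhibitors were BCA-normalized. They were resolved on 4–12% Bis-Tris gels, blotted to PVDF, and developed by HRP chemiluminescence.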

[10] = tested on: CCRL2 on BM neutrophils; assay: Flow-cytometric analysis of CCRL2 surface expression on BM neutrophils; assay type: cell-based, mouse; details: CIS−/− vs WT neutrophils; n = 3 mice
[11] = tested on: BM monocytes from WT and CIS−/− mice; assay: Chemokine; assay type: cell-based, mouse; details: 8 h after GM-CSF stimulation, n = 3 mice
Method in brief: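 Bone marrow monocytes from WT and CIS−/− mice were isolated by anti-CD115-biotin/anti-biotin microbead positive selection (>95% purity). They were stimulated with recombinant GM-CSF at 100 ng/ml for 8 h in RPMI 1640 with antibiotics and 10% heat-inactivated FCS. Ccl17 and Ccl22 mRNA was measured by real-time PCR, normalized to Gapdh. n = 3 mice, one experiment.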

[12] = tested on: eosinophils; details: ref Burnham et al., 2013; Matsumoto et al., 1997; Yoshimura et al., 1995; cited from earlier work
[13] = tested on: WT and CIS−/− BM eosinophils; assay: Generation of eosinophils from BM cells in IL-5; assay type: cell-based, mouse; details: IL-5 for 3 d, n = 3 mice
[14] = tested on: synovial cell cultures; details: exogenous IL-18, synovial cell cultures; ref Gracie et al., 1999; cited from earlier work
[15] = tested on: IL-18; details: cited from earlier work

Molecule: CC/C(=C(\c1ccccc1)c1ccc(OCCN(C)C)cc1)c1ccccc1 [tamoxifen]
- progression of EAE [1]: inhibited the progression of EAE

Molecule: GM-CSF: recombinant GM-CSF (100 ng/ml)
- CXCL2 and CCL3 secretion [2]: secreted higher levels of CXCL2 and CCL3 chemokines
- gene expression change, 24 h ([3]; CIS−/− neutrophils, 24 h): extensive transcriptional changes
- gene expression change, 4 h ([3]; CIS−/− vs WT neutrophils, 4 h): little difference in gene expression
- persistence of SOCS mRNA induction [4]: only Cish mRNA levels were sustained at later time points
- STAT5 activation, later time points ([5]; CIS−/− vs WT neutrophils, 100 ng/ml GM-CSF, 2 h after stimulation): prolonged expression of STAT5 activation at later time points
- JAK2-STAT5 activation after cytokine withdrawal ([5]; GM-CSF-primed (3 h) then washed CIS−/− neutrophils): Extended JAK2-STAT5 activation
- STAT3 and Akt dephosphorylation after cytokine withdrawal ([5]; GM-CSF-primed (3 h) then washed, WT vs CIS−/− neutrophils): kinetics of STAT3 and Akt dephosphorylation were similar
- p38 MAPK and SAPK/JNK activation after cytokine withdrawal ([5]; GM-CSF-primed then washed CIS−/− neutrophils): prolonged activation of p38 MAPK and SAPK/JNK
- CIS induction and STAT5 phosphorylation [6]: CIS induction and STAT5 phosphorylation
- differentiation into GM-Macs [7]: accelerated differentiation into GM-Macs
- cell surface GM-CSFRβ expression after stimulation [8]: higher cell surface GM-CSFRβ expression
- A1/Bfl-1 induction ([9]; BM neutrophils): selectively induced the pro-survival protein A1/Bfl-1
- A1/Bfl-1 level upon cytokine withdrawal ([9]; CIS−/− neutrophils upon GM-CSF withdrawal): sustained for a longer period
- cleaved caspase-3 induction upon cytokine withdrawal [9]: delayed induction of cleaved caspase-3
- Mcl-1 expression [9]: no difference in the expression of prosurvival Mcl-1 protein
- cell surface CCRL2 expression [10]: enhanced cell surface CCRL2 expression
- chemokine production by monocytes [11]: produced higher levels of chemokines

Molecule: IL-5: cytokine signaling through the common β chain
- Cish expression in eosinophils [12]: can induce Cish expression
- eosinophil numbers [13]: greater numbers

Molecule: IL-18: IL-1 family member; exogenous IL-18
- secretion of GM-CSF (along with nitric oxide, TNF, and IFN-γ) [14]: promote the secretion of GM-CSF
- effect on CIA, exogenous IL-18 ([15]; ref Gracie et al., 1999): prime CIA

B1: G-CSF: recombinant G-CSF (100 ng/ml) (protein, UniProt P09919 31-207, looked up)
Granulocyte …: TPLGPASSLPQSFLLKCLEQVRKIQGDGAALQEKLVSECATYKLCHPEELVLLGHSLGIPWAPLSSCPSQALQLAGCLSQLHSGLFLYQGLLQALEGISPELGPTLDTLQLDVADFATTIWQQMEELGMAPALQPTQGAMPAFASAFQRRAGGVLVASHLQSFLEVSYRVLRHLAQP
- cell surface GM-CSFRβ expression after stimulation [8]: no such difference
- cleaved caspase-3 induction upon cytokine withdrawal [9]: rapid induction of cleaved caspase-3
- Mcl-1 expression [9]: no difference in the expression of prosurvival Mcl-1 protein

B2: IL-18–binding protein: endogenous inhibitor of IL-18 (protein, UniProt O95998 31-194, looked up)
Interleukin-18-binding protein: TPVSQTTTAATASVRSTKDPCPSQPPVFPAAKQCPALEVTWPEVEVPLNGTLSLSCVACSRFPNFSILYWLGNGSFIEHLPGRLWEGSTSRERGSTGTQLCKALVLEQLTPALHSTNFSCVLVDPEQVVQRHVVLAQLWAGLRATLPPTQEALPSSHSSPQQQG
- effect on CIA, IL-18 inhibition ([15]; ref Plater-Zyberk et al., 2001): alleviation of CIA
